Source: publication PMC9334479 (Infectious Diseases and Therapy, 2022)
Where a SMILES comes first, the peptide text is derived from it.

Key:
[1] = Total plasma concentration of PMB, PMB1 and PMB2 by HPLC-MS/MS; type: in vivo, human; settings: for Cmin (B1)/Cmin (B2): median (IQR)
Outline: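 Critically ill adults received IV PMB sulfate. Plasma was drawn at the sixth or later dose, 10 min after infusion end (Cmax) and just before dosing (Cmin), spun at 3500g, 2–8 °C for 10 min, and stored at −80 °C. Plasma plus polymyxin E internal standard underwent formic acid/acetonitrile extraction. Analysis used C18 gradient LC and positive MRM 402.1→101.15 (PMB1), 397.4→101.15 (PMB2). AKI was graded by RIFLE SCr criteria.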

[2] = system: plasma protein; assay: Plasma protein binding rate by equilibrium dialysis; type: in vitro ADME; settings: human, patient plasma, iv
Outline: (§1)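 Patient plasma from peak (10 min post-infusion) and trough (pre-dose) draws was dialysed against isotonic phosphate buffer, pH 7.4, across a semipermeable membrane at 37 °C for 5 h. Dialysate and plasma were matrix-matched with blank plasma or buffer, then extracted and quantified by LC–MS/MS as for total levels. fu = Cd/Cp. Total and free levels were compared by Spearman rank correlation.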

[3] = Free; type: in vivo, human; settings: for Free Cmax / Free Cmin: equilibrium dialysis, median (IQR); for Correlation between total and free plasma concentrations: Spearman's rank correlation, Cmax and Cmin, Fig. 2
Outline: as §1

[4] = system: patients; settings: cited from earlier work
[5] = pH 7.4, Protein binding rate, Cmax sample, AKI group N = 25, equilibrium dialysis, phosphate buffer pH 7.4, 37 °C, 5 h, LC-MS/MS, median (IQR)
[6] = pH 7.4, Protein binding rate, Cmax sample, non-AKI group N = 64, equilibrium dialysis, phosphate buffer pH 7.4, 37 °C, 5 h, LC-MS/MS, median (IQR)
[7] = pH 7.4, Protein binding rate, Cmin sample, AKI group N = 25, equilibrium dialysis, phosphate buffer pH 7.4, 37 °C, 5 h, LC-MS/MS, median (IQR)
[8] = pH 7.4, Protein binding rate, Cmin sample, non-AKI group N = 64, equilibrium dialysis, phosphate buffer pH 7.4, 37 °C, 5 h, LC-MS/MS, median (IQR)

Molecule	Cmin (B1)/Cmin (B2) ([1]; AKI group N = 25)	Cmin (B1)/Cmin (B2) ([1]; non-AKI group N = 64)	fraction unbound at 5 h ([2]; pH 7.4)	fraction unbound at 5 h [2, 5]	fraction unbound at 5 h [2, 6]	fraction unbound at 5 h [2, 7]	fraction unbound at 5 h [2, 8]	Free Cmax ([3]; AKI group N = 25)	Free Cmin ([3]; AKI group N = 25)	Correlation between total and free plasma concentrations [3]	Free Cmax ([3]; non-AKI group N = 64)	Free Cmin ([3]; non-AKI group N = 64)	Incidence of AKI ([4]; colistin given iv as colistimethate sodium)	Optimal cut-off trough concentration for predicting nephrotoxicity ([4]; colistin-related nephrotoxicity) [mg/L]	Cmax (B1), RIFLE category Failure (F) ([1]; 1 patient with AKI stage Failure, total plasma peak concentration)
CC[C@H](C)CCCCC(=O)N[C@@H](CCN)C(=O)N[C@H](C(=O)N[C@@H](CCN)C(=O)N[C@H]1CCNC(=O)[C@H]([C@@H](C)O)NC(=O)[C@H](CCN)NC(=O)[C@H](CCN)NC(=O)[C@H](CC(C)C)NC(=O)[C@@H](Cc2ccccc2)NC(=O)[C@H](CCN)NC1=O)[C@@H](C)O [PMB, polymyxin B] (HELM PEPTIDE1{[CC[C@H](C)CCCCC(=O)[*:2]].[Dab].T.[Dab].[Dab].[Dab].[dF].L.[Dab].[Dab].T}$PEPTIDE1,PEPTIDE1,5:R3-11:R2$$$V2.0)	3.37 (2.85–3.68)	3.27 (2.91–3.65)	–	–	–	–	–	–	–	–	–	–	–	–	–
CC(C)CCCCC(=O)N[C@@H](CCN)C(=O)N[C@H](C(=O)N[C@@H](CCN)C(=O)N[C@H]1CCNC(=O)[C@H]([C@@H](C)O)NC(=O)[C@H](CCN)NC(=O)[C@H](CCN)NC(=O)[C@H](CC(C)C)NC(=O)[C@@H](Cc2ccccc2)NC(=O)[C@H](CCN)NC1=O)[C@@H](C)O [PMB2, polymyxin B2] (HELM PEPTIDE1{[CC(C)CCCCC(=O)[*:2]].[Dab].T.[Dab].[Dab].[Dab].[dF].L.[Dab].[Dab].T}$PEPTIDE1,PEPTIDE1,5:R3-11:R2$$$V2.0)	–	–	0.215	0.141	0.161	0.194	0.221	0.16 (0.14–0.19) μg/ml	0.07 (0.06–0.09) μg/ml	positively correlated	0.14 (0.11–0.18) μg/ml	0.07 (0.05–0.10) μg/ml	–	–	–
colistin	–	–	–	–	–	–	–	–	–	–	–	–	30–76.1%	3.33	–
CC[C@H](C)CCCCC(=O)N[C@@H](CCN)C(=O)N[C@H](C(=O)N[C@@H](CCN)C(=O)N[C@H]1CCNC(=O)[C@H]([C@@H](C)O)NC(=O)[C@H](CCN)NC(=O)[C@H](CCN)NC(=O)[C@H](CC(C)C)NC(=O)[C@@H](Cc2ccccc2)NC(=O)[C@H](CCN)NC1=O)[C@@H](C)O [PMB1, polymyxin B1] (HELM PEPTIDE1{[CC[C@H](C)CCCCC(=O)[*:2]].[Dab].T.[Dab].[Dab].[Dab].[dF].L.[Dab].[Dab].T}$PEPTIDE1,PEPTIDE1,5:R3-11:R2$$$V2.0)	–	–	0.055	0.045	0.042	0.053	0.057	0.19 (0.12–0.26) μg/ml	0.05 (0.04–0.19) μg/ml	positively correlated	0.14 (0.11–0.18) μg/ml	0.07 (0.04–0.10) μg/ml	–	–	6.17
